Test results: ChEMBL document CHEMBL1671816, “Design and synthesis of oxymatrine analogues overcoming drug resistance in hepatitis B virus through targeting host heat stress cognate 70” (J Med Chem, 2011)

Key:
[1] = test system: HepG2 2.2.15; test: Inhibition of Hsc70 mRNA expression in human HepG2(2.2.15) cells at 100 ug/ml after 24 hrs by RT-PCR analysis; type: functional; settings: HepG2 2.2.15, 24 h
Outline: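 HepG2.2.15 cells seeded at 5 × 10^4 per well in Opti-MEM with 10% FBS, grown for one day, then exposed to compound at 100 μg/mL for 24 h. Total RNA isolated with TRIZOL. Hsc70 mRNA measured by real-time RT-PCR with GAPDH as the reference gene.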

[2] = Cytotoxicity against human HepG2(2.2.15) cells after 9 days; type: cell-based; settings: read-out: TC50
Outline: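 Cytotoxicity in HepG2.2.15 cells cultured for 9 days at 37 °C, seeded at 2 × 10^4 per well. TC50 is the concentration killing 50% of cells relative to untreated controls.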

[3] = test system: Hepatitis B virus (human); test: Antiviral activity against HBV in human HepG2(2.2.15) cells assessed as reduction of viral DNA level after 9 days by RT-PCR analysis; settings: HepG2 2.2.15, 216 h
[4] = test system: Hepatitis B virus; test: Antiviral activity against wild type HBV infected in human Huh7.5 cells assessed as reduction of viral replication at 0.16 ug/ml after 36 hrs; type: functional; settings: Huh-7, 36 h
Outline: (§1)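 Huh7.5 cells (DMEM, 10% inactivated FBS, 1% pen-strep) plated at 2 × 10^5 per well, incubated overnight, then transiently transfected for 24 h with pcDNA3.1 carrying the full wild-type or lamivudine-resistant (rtL180M + rtM204V) HBV genome. After a PBS wash, treated in fresh medium for 36 h. Replicative-intermediate HBV DNA measured by real-time PCR. Run twice; mean and SD.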

[5] = test system: Hepatitis B virus; test: Antiviral activity against lamivudine-resistant HBV infected in human Huh7.5 cells assessed as reduction of viral replication at 0.16 ug/ml after 36 hrs; type: functional; settings: Huh-7, 36 h
Outline: (§2)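 Huh7.5 cells (2 × 10^5/well) were plated, incubated overnight, then transiently transfected for 24 h with pcDNA3.1 carrying wild-type or lamivudine-resistant HBV (rtL180M + rtM204V). After a PBS wash they got fresh medium with drug (0.16 μg/mL for line 6, 37 μg/mL for line 7) for 36 h. HBV DNA replicative intermediate was measured by real-time PCR; experiment run twice, mean and SD.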

[6] = test system: Hepatitis B virus; test: Antiviral activity against wild type HBV infected in human Huh7.5 cells assessed as reduction of viral replication at 37 ug/ml after 36 hrs; type: functional; settings: Huh-7, 36 h, read-out: INH; outline: as §1
[7] = test system: Hepatitis B virus; test: Antiviral activity against lamivudine-resistant HBV infected in human Huh7.5 cells assessed as reduction of viral replication at 37 ug/ml after 36 hrs; type: functional; settings: Huh-7, 36 h, read-out: INH; outline: as §2
[8] = test system: Mus musculus; test: Acute toxicity in ICR mouse assessed as mortality at up to 750 mg/kg, po after 7 days; type: organism-based; design: dose 750 mg/kg, route oral; settings: in vivo, 168 h
Outline: (§3)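 Male and female ICR mice (22.0 ± 1.0 g), 10 per group (5 male, 5 female), given a single oral dose of 0 (1% polysorbate-80 in saline), 250, 500 or 750 mg/kg. Survival and body weight were monitored for 7 days. Blood was then drawn for AST, ALT, BUN and CRE as liver and kidney function markers.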

[9] = Acute toxicity in po dosed ICR mouse assessed as mortality after 7 days; type: organism-based; settings: in vivo; outline: as §3
[10] = test system: Mus musculus; test: Acute toxicity in ICR mouse assessed as change in body weight at up to 750 mg/kg, po after 7 days; type: organism-based; design: dose 750 mg/kg, route oral; settings: in vivo, 168 h; outline: as §3
[11] = test system: Mus musculus; test: Acute toxicity in ICR mouse assessed as liver function at up to 750 mg/kg, po after 7 days; type: organism-based; design: dose 750 mg/kg, route oral; settings: in vivo, 168 h; outline: as §3
[12] = test system: Mus musculus; test: Acute toxicity in ICR mouse assessed as kidney function at up to 750 mg/kg, po after 7 days; type: organism-based; design: dose 750 mg/kg, route oral; settings: in vivo, 168 h; outline: as §3

Compound	inhibition at 100 µg/mL [1]	CC50 at 216 h [2]	IC50 [3]	further results
COC1CC(=O)N2C[C@@H]3CCCN4CCC[C@@H]([C@H]34)[C@H]2C1 (stereo not given in full)	48.6%	1110 µM	121 µM	
CNC1CC(=O)N2C[C@@H]3CCCN4CCC[C@@H]([C@H]34)[C@H]2C1 (stereo not given in full)	40.1%	> 1000 µM	168 µM	
O=C(OC1C[C@@H]2[C@H]3CCCN4CCC[C@@H](CN2C(=O)C1OC(=O)c1ccc(F)c([N+](=O)[O-])c1)[C@@H]34)c1ccc(F)c([N+](=O)[O-])c1 (stereo not given in full)	30.8%			
Cl.O=C(CCl)OC1C[C@@H]2[C@H]3CCCN4CCC[C@@H](CN2C(=O)C1O)[C@@H]34 (stereo not given in full)	88.2%	1100 µM	14 µM	
Cl.O=C(OC1C[C@@H]2[C@H]3CCCN4CCC[C@@H](CN2C(=O)C1O)[C@@H]34)c1ccccc1 (stereo not given in full)	34.5%	136 µM	42.6 µM	
CCOC(=O)OC1C[C@@H]2[C@H]3CCCN4CCC[C@@H](CN2C(=O)C1OC(=O)OCC)[C@@H]34 (stereo not given in full)	< 10%			
O=C1CC(OCc2ccccc2)C[C@@H]2[C@H]3CCCN4CCC[C@@H](CN12)[C@@H]34 (stereo not given in full)	24.7%	136 µM	14.4 µM	
CC(=O)OC1C[C@@H]2[C@H]3CCCN4CCC[C@@H](CN2C(=O)C1O)[C@@H]34.Cl (stereo not given in full)	37.1%	> 1000 µM	346 µM	
O=C1C(OCc2ccccc2)C(OCc2ccccc2)C[C@@H]2[C@H]3CCCN4CCC[C@@H](CN12)[C@@H]34 (stereo not given in full)	45.4%	37 µM	2.76 µM	
CC(Cl)C(=O)OC1C[C@@H]2[C@H]3CCCN4CCC[C@@H](CN2C(=O)C1O)[C@@H]34.Cl (stereo not given in full)	48.6%	> 1000 µM	592 µM	
O=C1CC(C[N+](=O)[O-])C[C@@H]2[C@H]3CCCN4CCC[C@@H](CN12)[C@@H]34 (stereo not given in full)	35.8%	> 1000 µM	54.5 µM	
O=C1C(O)C(O)C[C@@H]2[C@H]3CCCN4CCC[C@@H](CN12)[C@@H]34 (stereo not given in full) [13,14-DIHYDROXYMATRINE]	38.9%	> 1000 µM	47.1 µM	
COC1=CC[C@@H]2[C@H]3CCCN4CCC[C@@H](CN2C1=O)[C@@H]34	39.7%			
O=C(OC1CC(=O)N2C[C@@H]3CCCN4CCC[C@@H]([C@H]34)[C@H]2C1)c1ccccc1 (stereo not given in full)	51%	236 µM	16.3 µM	
O=C1C=CC[C@@H]2[C@H]3CCC[N+]4([O-])CCC[C@@H](CN12)[C@@H]34 (stereo not given in full) [OXYSOPHOCARPINE]	15.3%			
O=C1CC(O)C[C@@H]2[C@H]3CCCN4CCC[C@@H](CN12)[C@@H]34 (stereo not given in full) [13-HYDROXYMATRINE]	50.4%			
Nc1ccn([C@@H]2CS[C@H](CO)O2)c(=O)n1 [LAMIVUDINE]				inhibition at 0.16 µg/mL [4]: 64%; inhibition at 0.16 µg/mL [5]: 28%
CCOC1CC(=O)N2C[C@@H]3CCCN4CCC[C@@H]([C@H]34)[C@H]2C1 (stereo not given in full)	74.1%	481 µM	9.55 µM	inhibition at 37 µg/mL [6]: 32%; inhibition at 37 µg/mL [7]: 35%; Activity [8]: Non-toxic; LD50 at 168 h [9]: > 750 mg/kg; Activity [10]: Non-toxic; Activity [11]: Non-toxic; Activity [12]: Non-toxic
CCOC(=O)OC1C[C@@H]2[C@H]3CCCN4CCC[C@@H](CN2C(=O)C1O)[C@@H]34 (stereo not given in full)	54.8%	1000 µM	23.9 µM	
O=C(O)P(=O)(O)O [FOSCARNET]		> 1000 µM	106 µM	
COC1C[C@@H]2[C@H]3CCCN4CCC[C@@H](CN2C(=O)C1OC)[C@@H]34 (stereo not given in full)	39.3%			
O=C1CCC[C@@H]2[C@H]3CCCN4CCC[C@@H](CN12)[C@@H]34 [MATRINE]	52.4%			
O=C1C=CC[C@@H]2[C@H]3CCCN4CCC[C@@H](CN12)[C@@H]34 [SOPHOCARPINE]	21.6%			
O=C(OC1C[C@@H]2[C@H]3CCCN4CCC[C@@H](CN2C(=O)C1O)[C@@H]34)c1ccc(F)c([N+](=O)[O-])c1 (stereo not given in full)	43.4%			
O=C1CCC[C@@H]2[C@H]3CCC[N+]4([O-])CCC[C@@H](CN12)[C@@H]34 (stereo not given in full) [OXYMATRINE]	55%			
